Env fusion inh = HIV envelope-mediated fusion inhibition. inhibition, % at 12.3 µM. HeLa-JRFL Env/CEM21 cell fusion, luciferase. hit rate 1.1% among 360,000;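 active = mean replicate inhibition score of at least 50 and every replicate individually at or above 50; inconclusive = only one of the two criteria met; inactive = mean below 50 and not all replicates reaching 50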;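 also: 0% = plate neutral controls and 100% = maraviroc near 300 nM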
Cneo AK release = Cryptococcus neoformans lysis via adenylate kinase release; C. neoformans lysis, adenylate kinase release luminescence, 4 h; normalised: neutral wells 0, clomiphene wells 100; lysis activity, % at 15 µM; hit rate 0.2% among 360,000; AID 651654;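 active = mean lysis activity across replicates of at least 80%, whatever share of replicates individually reach that level; inactive = mean lysis activity below 80%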
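Material: C. neoformans cells | Amount: Yeast cell density of 5 × 10^6 cells/mL | Medium: Fresh YPD growth medium | Dosing: Single dose | Times: Static 4 h at 37 °C with compound, 1 h detection | Detection: AK luminescence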
FGF22 binding = FGF22 (human) thermal shift binding | recombinant FGF22 thermal shift, SYPRO orange fluorescence; percent of sucrose octasulfate shift, DMSO zero | activity (Tm shift, normalised), % at 9.99 µM | hit rate 1.5% among 340,000 | AID 651658;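 active = mean Tm shift, scaled 0 neutral to 100 positive control, at about 1.3% or above, every replicate too, limit read from the data; inconclusive = no clear call, values can overlap the other calls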
Target sequence (Q9HCT0 whole entry, looked up): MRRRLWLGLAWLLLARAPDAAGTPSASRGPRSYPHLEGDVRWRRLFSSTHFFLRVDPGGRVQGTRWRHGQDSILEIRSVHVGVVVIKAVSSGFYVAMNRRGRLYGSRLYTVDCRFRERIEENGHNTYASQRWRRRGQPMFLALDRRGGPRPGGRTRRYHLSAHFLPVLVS
PGC1a acetyl inh = lowers PGC1a acetylation signal in U2OS cells; AlphaScreen anti-acetyl-lysine; with virally co-expressed GCN5 acetyltransferase; AID 651687; inhibition, % at 15.6 µM; hit rate 0.17% among 350,000;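 active = every replicate shows inhibition of at least 40%; inconclusive = mean inhibition at least 40% but some replicate below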;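 also: 0% = neutral control wells and 100% = positive control wells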
Ecoli rRNA inh = selective bacterial rRNA inhibition in E. coli | E. coli WT GFP vs humanized-ribosome RFP mutants, fluorescence, 24 h; hits give low values; DMSO median 0, no signal -100 | hit rate 1.6% among 350,000 | AID 720706 | GFP signal change (wild-type ribosome), % (concentration not given with the values);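 active = significant combined selectivity score with lowered wild-type GFP, culture density cut under 30%, mutant RFP and density less affected; inactive = any of these conditions unmet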
ERAP1 HTS inh = inhibitors of human ERAP1 aminopeptidase | recombinant ERAP1, Leu-AMC fluorescence, 60 min | hit rate 0.15% among 340,000 | inhibition, % at 10.7 µM | Q9NZ08;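 active = mean replicate inhibition of at least 30%, or all replicates individually reaching that 30% level; inactive = mean below 30% and not every replicate reaching it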;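 also: 0% = neutral control wells and 100% = L-leucinethiol positive control wells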
HepG2 cytotox = kills or reduces viability of HepG2 cells | ATP luminescence, 72 h | shares compounds with Ecoli rRNA inh | activity change, negative = cytotoxicity, unspecified at 26 µM | 30 tested, under 10 active;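 active = compounds whose fitted half-maximal signal-loss concentration is at most twice their highest valid dose; inconclusive = flat curve with 30 to 70% signal loss, or poor fit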
AID977621 = wild-type E. coli growth inhibition versus H69 humanized strain – H69 mutant RFP, wild-type GFP, cherry-pick, dose response; shares compounds with Ecoli rRNA inh; fluorescence, 24 h; activity change, negative = inhibition at 50 µM; 1,900 tested, under 10 active;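 active = Wild-type ribosome reporter drop at least double the humanized mutant ribosome reporter drop, growth loss under a set limit; inconclusive = no clear call, values can overlap the other calls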;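 also: wild-type GFP and H69 mutant RFP strains grown together 50/50 in each well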
AID977628 = E. coli growth inhibition, wild-type GFP versus h24 humanized RFP strain, dose response, h24 mutant RFP vs wild-type GFP, cherry-pick; shares compounds with Ecoli rRNA inh; E. coli WT GFP strain growth, fluorescence, 24 h; activity change, negative = inhibition at 50 µM; 1,900 tested, under 10 active; AID 977628;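 active = compound lowering the normal-ribosome reporter at least twice as much as the humanized-ribosome reporter, growth loss under a set limit; inconclusive = no clear call, values can overlap the other calls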;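 also: wild-type GFP and h24 humanized RFP strains co-cultured 1 to 1 per well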
Active calls of the source: *; u = inconclusive; x = no result shown; [ ] = dose if it differs, or a comment. A selection: hits, their analogues and other compounds. The true share with any hit is near 3.5%.

SMILES | Env fusion inh | Cneo AK release | FGF22 binding | PGC1a acetyl inh | Ecoli rRNA inh | ERAP1 HTS inh | AID977621 | AID977628 | others
Cc1ccc(C)c(NC(=O)C2CCC(C)(C(=O)O)C2(C)C)c1 (stereo unspecified) | -15 | 7 | x | 7 | x | x | x | x
Cc1cc(NC(=O)/C(C#N)=C/c2ccco2)n(-c2ccccc2)n1 | 31 | x | 0 | x | 5 | 13 | x | x
Cc1cc(C)c(NC(=O)CNC(=O)[C@@H]2CCCN2C(=O)c2cccs2)c(C)c1 | 10 | 3 | 0 | x | 3 | -6 | x | x
CCCCCCSc1ccc(-c2nc3ccc(C)cn3c2NCc2ccccc2)cc1 | u | 9 | 0 | -8 | -17 | 0 | x | x
CC(=O)Nc1cc(-c2ccccc2)nn1Cc1ccc(Cl)cc1 | x | 0 | x | 6 | x | x | x | x
CN(C)S(=O)(=O)c1cccc(C(=O)Nc2ccc(C(=O)Nc3cccc(S(N)(=O)=O)c3)cc2)c1 | 19 | 0 | x | -6 | -24* | 2 | x | -8
CN(C)CCCN(C(=O)CCSc1ccccc1)c1nc2cc3c(cc2s1)OCO3 | -3 | 0 | 0 | -3 | -31* | 0 | -5.2 | -3.8
COCc1[nH]nc2c1C(c1ccc3c(c1)OCO3)N(c1ccc(OC)cc1)C2=O (stereo unspecified) | -14 | x | 0 | x | -30* | -1 | 4.7 | 0.031
COC(=O)c1ccc(Oc2cc(C)nc(SC)n2)cc1 | 0 | -2 | x | x | x | x | x | x
CCCN(Cc1ccco1)S(=O)(=O)c1ccc(OC)c(OC)c1 | 2 | x | 0 | x | -20* | 3 | -10 | -13
Cc1noc(C)c1COc1cccc(C(=O)N2CCc3ccccc32)c1 | 31 | 1 | 0 | -8 | -41* | 0 | -7.5 | -11
COc1ccc(S(=O)(=O)Nc2ccc3c(c2)CC(=O)N([C@@H](C)CO)C[C@@H](C)[C@@H](CN(C)Cc2ccc(C(F)(F)F)cc2)O3)cc1 | 31[16.7 µM] | 2 | -1 | -5 | -4 | 1 | x | x
COc1ccc(S(=O)(=O)N(CC(=O)O)c2ccccn2)cc1 | -38 | 2 | x | 25 | x | x | x | x
c1ccc(CNc2ncnc3sccc23)cc1 | 21 | 3 | 0 | x | -21* | 0 | x | u
COc1ccccc1Cc1c(-c2ccc(F)cc2)nc2ccc(Br)cn12 | -18 | 0 | 0 | -5 | -24* | x | -13 | -12
C[C@H](CO)N1C[C@H](C)[C@@H](CN(C)S(C)(=O)=O)Oc2ccc(N(C)C)cc2CC1=O | -12[16.7 µM] | 3 | 0 | 13 | 1 | x | x | x
CCN(c1ccccc1)S(=O)(=O)c1ccc(Cl)c(C(=O)NCc2ccco2)c1 | 1 | 0 | 0 | -7 | -21* | 0 | -19 | x
Cc1ccc(-c2ccc3c(c2)O[C@H](CN(C)Cc2ccccc2)[C@H](C)CN([C@H](C)CO)S3(=O)=O)cc1 | 18[16.7 µM] | -10 | 0 | -18 | 0 | 2 | x | x
Cc1ccccc1NC(=O)COC(=O)c1ccc(S(=O)(=O)N2CCCCCC2)cc1 | -1 | x | 0 | x | -4 | 1 | x | x
CC(C)C#Cc1ccc2c(c1)O[C@@H](CN(C)Cc1ccncc1)[C@@H](C)CN([C@H](C)CO)S2(=O)=O | -16[16.7 µM] | -5 | 0 | -9 | -5 | -1 | x | x
Cc1nc(-c2ccc(Cl)cc2)sc1C1(C)CC(c2ccncc2)=NO1 (stereo unspecified) | 9 | 0 | x | 13 | x | x | x | x
Nc1cc(N2CCCC2)c(Cl)cc1[N+](=O)[O-] | 18 | x | 0 | 0 | -41 | 4 | x | x
O=C(OCC1COc2ccccc2O1)c1ccccc1F (stereo unspecified) | x | -7 | 0 | 6 | -20* | 7 | -0.3 | -2.7
CSc1nc(N)nc(SC2C=CCCC2)c1C#N (stereo unspecified) | x | -1 | 0 | -2 | -24* | 4 | x | u | HepG2 cytotox=23
Cc1cc(NC(=O)CCN2C(=O)C3C4C=CC(C4)C3C2=O)ccc1Br (stereo unspecified) | -2 | -13 | 1 | 0 | -21* | 6 | -8.3 | -18
SMILES | Env fusion inh | Cneo AK release | FGF22 binding | PGC1a acetyl inh | Ecoli rRNA inh | ERAP1 HTS inh | AID977621 | AID977628 | others
CN(C)C(/C=C/Nc1ccc(C#N)cc1)=C(C#N)C#N | x | -3 | x | -6 | x | x | x | x
CCCN(C)C[C@H]1Oc2ncc(Br)cc2C(=O)N([C@@H](C)CO)C[C@H]1C | 1[16.7 µM] | -3 | 0 | 16 | 0 | 0 | x | x
Cn1cc([N+](=O)[O-])c(C(=O)Nc2ccc(-c3nc4ccccc4[nH]3)cc2)n1 | x | x | 0 | x | -26* | -4 | -29 | u
COc1cccc(-c2ccc(C#N)c(SCC(=O)NCc3ccco3)n2)c1 | 21 | -1 | 0 | -3 | 14 | -2 | x | x
O=C(Nc1ccc(OCCO)cc1)c1csc([C@@H]2O[C@H](CO)[C@H](O)[C@H](O)[C@H]2O)n1 | -17 | -1 | 0 | 6 | 6 | -4 | x | x
Fc1ccc(Br)cc1SCCc1ccncc1 | -9 | -1 | 0 | -14 | -25* | 0 | -2 | -13
O=C(CC1C(=O)NCCN1CC1CCCCC1)NCc1ccc(F)cc1F (stereo unspecified) | 7 | x | 0 | 6 | -20* | 1 | 10 | u
COc1ccc(Cc2nc(-c3ccc(NC(=O)c4cccnc4)cc3)no2)cc1 | x | x | x | -240 | x | x | x | x
Cc1ccc(NC(=O)c2ccc([N+](=O)[O-])s2)cc1S(=O)(=O)N1CCOCC1 | 2 | -1 | 0 | -33 | -40* | -1 | u | -12
CS(=O)(=O)N(CC(=O)N1CCc2ccccc2C1)c1cccc(Br)c1 | -54 | 1 | 0 | -8 | -23* | -1 | -7.3 | u
CCCNC(=O)C[C@@H]1C[C@@H]2c3cc(NC(=O)NC4CCCC4)ccc3O[C@@H]2[C@@H](CO)O1 | 10[16.7 µM] | 3 | 0 | 6 | 5 | 0 | x | x
Cc1cc(Cl)ccc1OCCCC(=O)OCC(N)=O | -41 | -4 | 0 | 12 | -18* | -7 | -20 | u
O=C([C@@H]1[C@@H](CO)[C@@H]2Cn3c(cccc3=O)[C@H]1N2Cc1cccc(Cl)c1)N1CCCCC1 | x | -4 | 0 | x | 2 | 1 | x | x
CN(C)S(=O)(=O)c1cccc(NC(=O)c2ccc3c(c2)S(=O)(=O)N=C2CCCCCN23)c1 | x | 4 | -1 | -6 | -20* | 1 | -13 | -10
CCc1ccc(OCC(=O)NCc2ccco2)c(Br)c1 | x | -4 | 0 | 1 | -21* | 0 | -3.9 | x
O=S(=O)(c1cccc(-c2nc3ccccc3s2)c1)N1CCCC1 | x | 1 | 0 | 0 | -22* | 1 | -0.21 | u

Screens as filed in PubChem BioAssay.
